Assay results as given in ChEMBL document CHEMBL5257020, “Discovery of a 9-mer Cationic Peptide (LTX-315) as a Potential First in Class Oncolytic Peptide” (J Med Chem, 2016).
Where a SMILES comes first, the peptide text is derived from it. [ ]: non-standard residue; d: D form. ξ: configuration not given here. Bip = N[C@@H](Cc1ccc(-c2ccccc2)cc1)C(=O)O; ξBip = NC(Cc1ccc(-c2ccccc2)cc1)C(=O)O; ξDip = NC(C(=O)O)C(c1ccccc1)c1ccccc1

Legend:
[1] = Drug uptake in rat Red blood cells at 60 mins by LC-MS/MS analysis; type: ADME, cell-based; conditions: erythrocyte, 1 h
Procedure, shortened: (§1)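 Pooled fresh whole blood (≥3 male and 3 female human, beagle dog or rat donors) spiked to 200 ng/mL. Incubated ~37 °C on rotary mixer over 0–120 min. Hematocrit determined. Blood and plasma analysed by LC–MS/MS. Blood/plasma ratio = Cb/C. Cell association = {[C(1 − H)]/Cb} × 100. Values at 60 min, mean of two independent measurements.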

[2] = Cytotoxicity against human MRC5 cells assessed as inhibition of cell proliferation incubated for 4 hrs by MTS assay; type: toxicity, cell-based
Procedure, shortened: (§2)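 Cells grown in RPMI-1640 with 2 mM L-glutamine and 10% FBS, plated, then held 24 h at 37 °C. Adherent lines washed once in FBS-free medium. Cells exposed 4 h at 37 °C, 5% CO2 in FBS-free medium to 10 concentrations (1/4 steps, 400 μM top). 1% Triton X-100 served as positive control. MTS/PMS added for 2 h, then OD 490 nm read. IC50 from semilog curves; three independent experiments, quadruplicate wells.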

[3] = Drug uptake in human red blood cells at 60 mins by LC-MS/MS analysis; type: ADME, cell-based; conditions: erythrocyte, 1 h; procedure, shortened: as §1
MCF7 = assay: Cytotoxicity against human MCF7 cells transfected with MDR1 assessed as inhibition of cell proliferation incubated for 4 hrs by MTS assay; type: functional, cell-based; conditions: MCF7, 4 h; procedure, shortened: as §2
SK-N-AS = assay: Cytotoxicity against human SK-N-AS cells assessed as inhibition of cell proliferation incubated for 4 hrs by MTS assay; type: functional, cell-based; procedure, shortened: as §2
HL60/ADR = assay: Cytotoxicity against human HL60/ADR cells assessed as inhibition of cell proliferation incubated for 4 hrs by MTS assay; type: functional, cell-based; procedure, shortened: as §2
[4] = Ratio of drug concentration in Beagle dog blood to plasma measured after 60 mins by LC-MS/MS analysis; type: ADME, cell-free, Canis lupus familiaris; procedure, shortened: as §1
A-431 = assay: Cytotoxicity against human A-431 cells assessed as inhibition of cell proliferation incubated for 4 hrs by MTS assay; type: functional, cell-based; conditions: A-431, 4 h; procedure, shortened: as §2
DU-145 = assay: Cytotoxicity against human DU-145 cells assessed as inhibition of cell proliferation incubated for 4 hrs by MTS assay; type: functional, cell-based; conditions: DU-145, 4 h; procedure, shortened: as §2
Cytochrome P450 1A2 [5] = biological target: T1, Cytochrome P450 1A2 (Homo sapiens, UniProt P05177); assay: Inhibition of CYP1A2 in human liver microsomes using as phenacetin substrate assessed as reduction in O-deethylation of phenacetin incubated for 5 mins in presence of beta-NADPH by LC-MS/MS analysis; type: ADME, Microsome
Procedure, shortened: (§3)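 Pooled human liver microsomes (50 donors) in 100 mM phosphate, pH 7.4, with 2 mM β-NADPH. Protein 0.1 mg/mL (2A6, 2C8, 2C9, 2E1, 3A4) or 0.3 mg/mL (1A2, 2B6, 2C19, 2D6). Test article 0–100 μM final, preincubated ~37 °C 5 or 30 min before isoform-selective substrate. Quenched in methanol with internal standard. Metabolite measured by LC–MS/MS against standard curve. Duplicates, with selective inhibitor positive controls.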

Cytochrome P450 1A2 [6] = biological target: T1, Cytochrome P450 1A2; assay: Inhibition of CYP1A2 in human liver microsomes using as phenacetin substrate assessed as reduction in O-deethylation of phenacetin incubated for 30 mins in presence of beta-NADPH by LC-MS/MS analysis; type: ADME, Microsome; procedure, shortened: as §3
[7] = Cytotoxicity against human HUVEC-C cells assessed as inhibition of cell proliferation incubated for 4 hrs by MTS assay; type: toxicity, cell-based; procedure, shortened: as §2
NAMALVA = assay: Cytotoxicity against human NAMALVA cells assessed as inhibition of cell proliferation incubated for 4 hrs by MTS assay; type: functional, cell-based; procedure, shortened: as §2
[8] = Cytotoxicity against human MRC5 cells assessed as inhibition of cell proliferation incubated for 4 hrs by MTT assay; type: toxicity, cell-based
Procedure, shortened: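 MRC-5 human embryonic lung fibroblasts cultured in MEM with 2 mM L-glutamine and 10% FBS, without antibiotics, at 37 °C in humidified 5% CO2. Cultures were tested for mycoplasma. IC50 from three or more independent measurements, given as mean ± SD.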

[9] = Stability in pooled and cryopreserved rat hepatocytes assessed as intrinsic clearance measured per 10^6 cells at 1 uM measured for 90 mins by LC-MS/MS analysis; type: ADME, cell-based, Hepatocyte; conditions: read-out: CLH
Procedure, shortened: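 Pooled cryopreserved hepatocytes at 0.5 million cells/mL, incubated at about 37 °C with 1 μM initial peptide. Supernatant after centrifugation analysed by LC–MS/MS (MRM) using a D-Trp7,9,10-substance P internal standard. Peak height was referenced to time zero, and t1/2 = −0.693/slope of ln concentration vs time. Clint = 0.693/t1/2 × Vinc per million cells. Testosterone, midazolam and 4-methylumbelliferone were the positive controls. Duplicates; mean of two experiments.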

HCT-15 = assay: Cytotoxicity against human HCT-15 cells assessed as inhibition of cell proliferation incubated for 4 hrs by MTS assay; type: functional, cell-based; conditions: HCT-15, 4 h; procedure, shortened: as §2
Calu-6 = assay: Cytotoxicity against human Calu-6 cells assessed as inhibition of cell proliferation incubated for 4 hrs by MTS assay; type: functional, cell-based; conditions: Calu-6, 4 h; procedure, shortened: as §2
Cytochrome P450 2C8 = Cytochrome P450 2C8 (Homo sapiens, UniProt P10632); assay: Inhibition of CYP2C8 in human liver microsomes using paclitaxel as substrate assessed as reduction in substrate hydroxylation incubated for 30 mins in presence of beta-NADPH measured by LC-MS/MS analysis; type: ADME, Microsome; procedure, shortened: as §3
Cytochrome P450 2A6 = Cytochrome P450 2A6 (Homo sapiens, UniProt P11509); assay: Inhibition of CYP2A6 in human liver microsomes using coumarin as substrate assessed as reduction in substrate hydroxylation incubated for 30 mins in presence of beta-NADPH measured by LC-MS/MS analysis; type: ADME, Microsome; procedure, shortened: as §3
Cytochrome P450 2C19 = Cytochrome P450 2C19 (Homo sapiens, UniProt P33261); assay: Inhibition of CYP2C19 in human liver microsomes using (S)-mephenytoin as substrate assessed as reduction in substrate hydroxylation incubated for 30 mins in presence of beta-NADPH measured by LC-MS/MS analysis; type: ADME, Microsome; procedure, shortened: as §3
[10] = Stability in pooled and cryopreserved rat hepatocytes assessed as half life at 1 uM measured for 90 mins by LC-MS/MS analysis; type: ADME, cell-based, Hepatocyte
Procedure, shortened: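 Pooled cryopreserved rat or human hepatocytes, 0.5 million cells/mL, ~37 °C, peptide at 1 μM initial. Supernatants analysed by LC–MS/MS with peak height referenced to time zero. t1/2 = −0.693/slope of ln concentration vs time. Duplicate experiments. Testosterone, midazolam and 4-methylumbelliferone served as metabolic-competence controls.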

CEM-VLB = assay: Cytotoxicity against human CCRF-CEM/VLB cells assessed as inhibition of cell proliferation incubated for 4 hrs by MTS assay; type: functional, cell-based; procedure, shortened: as §2
PC-3 = assay: Cytotoxicity against human PC-3 cells assessed as inhibition of cell proliferation incubated for 4 hrs by MTS assay; type: functional, cell-based; conditions: PC-3, 4 h; procedure, shortened: as §2
Daudi = assay: Cytotoxicity against human Daudi cells assessed as inhibition of cell proliferation incubated for 4 hrs by MTS assay; type: functional, cell-based; procedure, shortened: as §2
SK-OV-3 = assay: Cytotoxicity against human SK-OV-3 cells assessed as inhibition of cell proliferation incubated for 4 hrs by MTS assay; type: functional, cell-based; conditions: SK-OV-3, 4 h; procedure, shortened: as §2
U-937 = assay: Cytotoxicity against human U-937 cells assessed as inhibition of cell proliferation incubated for 4 hrs by MTS assay; type: functional, cell-based; conditions: U-937, 4 h; procedure, shortened: as §2
HL-60 = assay: Cytotoxicity against human HL-60 cells assessed as inhibition of cell proliferation incubated for 4 hrs by MTS assay; type: functional, cell-based; conditions: HL-60, 4 h; procedure, shortened: as §2

T1 sequence (P05177 whole entry, canonical isoform): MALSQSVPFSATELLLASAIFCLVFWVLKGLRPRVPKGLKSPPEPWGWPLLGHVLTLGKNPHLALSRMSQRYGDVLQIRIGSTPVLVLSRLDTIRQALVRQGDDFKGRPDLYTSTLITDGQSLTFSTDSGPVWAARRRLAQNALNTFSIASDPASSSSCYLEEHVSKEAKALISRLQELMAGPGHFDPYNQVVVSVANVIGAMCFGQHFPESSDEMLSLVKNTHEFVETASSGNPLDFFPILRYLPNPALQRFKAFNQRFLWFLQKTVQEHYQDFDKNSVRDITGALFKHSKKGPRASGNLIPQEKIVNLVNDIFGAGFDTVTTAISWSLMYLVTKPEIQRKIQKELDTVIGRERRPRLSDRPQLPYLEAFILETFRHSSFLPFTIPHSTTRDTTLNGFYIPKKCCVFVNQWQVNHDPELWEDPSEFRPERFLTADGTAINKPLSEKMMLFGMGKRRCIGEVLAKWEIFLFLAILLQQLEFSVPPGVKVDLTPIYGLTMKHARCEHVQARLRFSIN
Cytochrome P450 2C8, sequence (P10632 whole entry): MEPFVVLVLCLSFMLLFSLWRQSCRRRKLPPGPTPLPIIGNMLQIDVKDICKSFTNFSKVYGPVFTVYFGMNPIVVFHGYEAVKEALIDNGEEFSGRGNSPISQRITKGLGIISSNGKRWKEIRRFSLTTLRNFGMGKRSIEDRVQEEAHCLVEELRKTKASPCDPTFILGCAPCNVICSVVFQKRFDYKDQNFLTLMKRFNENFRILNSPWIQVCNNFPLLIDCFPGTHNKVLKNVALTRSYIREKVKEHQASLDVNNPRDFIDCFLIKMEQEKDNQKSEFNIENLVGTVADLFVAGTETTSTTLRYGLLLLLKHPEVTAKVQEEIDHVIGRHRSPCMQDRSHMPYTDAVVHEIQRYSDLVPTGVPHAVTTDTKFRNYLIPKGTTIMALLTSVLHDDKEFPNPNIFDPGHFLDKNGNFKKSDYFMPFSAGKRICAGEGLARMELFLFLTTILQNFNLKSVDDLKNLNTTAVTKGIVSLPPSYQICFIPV
Cytochrome P450 2A6, sequence (P11509 whole entry): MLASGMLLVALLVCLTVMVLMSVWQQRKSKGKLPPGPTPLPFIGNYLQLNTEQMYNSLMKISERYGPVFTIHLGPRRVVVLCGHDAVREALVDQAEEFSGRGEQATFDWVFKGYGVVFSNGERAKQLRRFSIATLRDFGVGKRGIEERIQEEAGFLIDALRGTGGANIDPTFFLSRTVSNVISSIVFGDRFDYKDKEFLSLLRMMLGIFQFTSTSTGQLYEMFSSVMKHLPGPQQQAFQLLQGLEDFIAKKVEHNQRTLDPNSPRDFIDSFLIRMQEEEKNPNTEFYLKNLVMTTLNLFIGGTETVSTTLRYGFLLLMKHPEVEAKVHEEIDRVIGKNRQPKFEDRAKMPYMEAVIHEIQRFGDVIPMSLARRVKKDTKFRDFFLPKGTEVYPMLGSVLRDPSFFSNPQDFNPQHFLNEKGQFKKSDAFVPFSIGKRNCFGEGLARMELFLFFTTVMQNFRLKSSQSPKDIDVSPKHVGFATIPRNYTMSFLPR
Cytochrome P450 2C19, sequence (P33261 whole entry): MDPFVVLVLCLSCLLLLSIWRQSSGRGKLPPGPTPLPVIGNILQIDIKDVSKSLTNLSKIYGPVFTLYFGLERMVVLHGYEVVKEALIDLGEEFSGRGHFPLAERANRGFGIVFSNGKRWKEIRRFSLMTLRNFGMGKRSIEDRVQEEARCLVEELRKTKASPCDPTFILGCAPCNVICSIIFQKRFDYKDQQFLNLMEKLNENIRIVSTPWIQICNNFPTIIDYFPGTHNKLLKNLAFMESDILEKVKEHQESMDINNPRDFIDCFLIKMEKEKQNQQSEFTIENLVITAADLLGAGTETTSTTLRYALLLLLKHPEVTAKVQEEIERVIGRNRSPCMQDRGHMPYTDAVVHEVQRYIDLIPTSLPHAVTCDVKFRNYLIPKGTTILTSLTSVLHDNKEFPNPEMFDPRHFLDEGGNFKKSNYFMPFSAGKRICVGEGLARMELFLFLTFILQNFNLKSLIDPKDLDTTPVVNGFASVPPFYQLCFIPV

SMILES | IC50 at 4 h [2] [µM] | IC50 (MCF7) [µM] | IC50 (SK-N-AS) [µM] | IC50 (HL60/ADR) [µM] | IC50 (A-431) [µM] | IC50 (DU-145) [µM] | IC50 at 4 h [7] [µM] | IC50 (NAMALVA) [µM] | IC50 at 4 h [8] [µM] | IC50 (HCT-15) [µM] | IC50 (Calu-6) [µM] | IC50 (CEM-VLB) [µM] | IC50 (PC-3) [µM] | IC50 (Daudi) [µM] | IC50 (SK-OV-3) [µM] | IC50 (U-937) [nM] | IC50 (HL-60) [µM] | further results
NCCCC[C@H](NC(=O)C(NC(=O)[C@H](Cc1c[nH]c2ccccc12)NC(=O)[C@H](CCCCN)NC(=O)[C@H](CCCCN)NC(=O)[C@H](Cc1c[nH]c2ccccc12)NC(=O)[C@H](Cc1c[nH]c2ccccc12)NC(=O)[C@H](CCCCN)NC(=O)[C@@H](N)CCCCN)C(c1ccccc1)c1ccccc1)C(N)=O (stereo not given in full) (H-KKWWKKW[ξDip]K-NH2) | 9.2 | 2.5 | 2.5 | 3 | 3.2 | 3.9 | 16.3 | 3.6 | 34.3 | 3.8 | 2.1 | 2.4 | 4.4 | 4 | 7.2 | 1200 | 2.1 | Drug uptake [1]: 44%; Drug uptake [3]: 27%; blood plasma ratio at 1 h [4]: 2.19; IC50 (Cytochrome P450 1A2 [5]): 37.9 µM; IC50 (Cytochrome P450 1A2 [6]): > 100 µM; hepatocyte CLint at 1 µM [9]: 20 µL/min/1e6 cells; IC50 (Cytochrome P450 2C8): 7.9 µM; IC50 (Cytochrome P450 2A6): 26.3 µM; IC50 (Cytochrome P450 2C19): > 100 µM; half-life at 1 µM [10]: 71 min
NCCCC[C@H](NC(=O)[C@H](Cc1c[nH]c2ccccc12)NC(=O)[C@H](Cc1c[nH]c2ccccc12)NC(=O)[C@H](CCCCN)NC(=O)[C@H](CCCCN)NC(=O)[C@H](Cc1c[nH]c2ccccc12)NC(=O)[C@H](Cc1ccc(-c2ccccc2)cc1)NC(=O)[C@H](CCCCN)NC(=O)[C@@H](N)CCCCN)C(N)=O (H-KK[Bip]WKKWWK-NH2) | 27.9 | 4.9 | 6 | 4.9 | 7.1 | 8.2 | 33 | 6.5 | 87 | 10 | 4.9 | 4 | 10.1 | 7.9 | 12.6 | 2700 | 6.1 | –
NCCCC[C@H](NC(=O)[C@H](Cc1c[nH]c2ccccc12)NC(=O)[C@H](Cc1c[nH]c2ccccc12)NC(=O)[C@H](CCCCN)NC(=O)[C@H](CCCCN)NC(=O)[C@H](Cc1c[nH]c2ccccc12)NC(=O)C(Cc1ccc(-c2ccccc2)cc1)NC(=O)[C@H](CCCCN)NC(=O)[C@@H](N)CCCCN)C(N)=O (stereo not given in full) (H-KK[ξBip]WKKWWK-NH2) | 30.9 | 8.4 | 6.1 | 7 | 7.2 | 8.8 | 37.9 | 8.5 | 151 | 13.9 | 6.1 | 5.7 | 9.3 | 6.6 | 17.7 | 3800 | 6.1 | –
N=C(N)NCCC[C@H](NC(=O)[C@H](Cc1c[nH]c2ccccc12)NC(=O)[C@H](Cc1c[nH]c2ccccc12)NC(=O)[C@H](CCCNC(=N)N)NC(=O)[C@H](CCCNC(=N)N)NC(=O)C(NC(=O)[C@H](Cc1c[nH]c2ccccc12)NC(=O)[C@H](CCCNC(=N)N)NC(=O)[C@@H](N)CCCNC(=N)N)C(c1ccccc1)c1ccccc1)C(N)=O (stereo not given in full) (H-RRW[ξDip]RRWWR-NH2) | 14.6 | 6.6 | 6.9 | 6 | 5.5 | 6.8 | 19.4 | 5.3 | 76 | 7.5 | 5.8 | 3.6 | 9.8 | 4.7 | 7.4 | 2600 | 6.7 | –
NCCCC[C@H](NC(=O)[C@H](Cc1c[nH]c2ccccc12)NC(=O)[C@H](CCCCN)NC(=O)[C@H](CCCCN)NC(=O)C(NC(=O)[C@H](Cc1c[nH]c2ccccc12)NC(=O)[C@H](CCCCN)NC(=O)[C@H](CCCCN)NC(=O)[C@@H](N)Cc1c[nH]c2ccccc12)C(c1ccccc1)c1ccccc1)C(N)=O (stereo not given in full) (H-WKKW[ξDip]KKWK-NH2) | 28 | 11 | 10.4 | 10.5 | 11.7 | 12.4 | 55.5 | 7.1 | 122 | 12 | 6.9 | 5.3 | 14.1 | 8.1 | 18.1 | 5300 | 8 | –
